Tests used:
[1] = tested on: sstr2-transfected HCT116 tumor-bearing mice; test: Small animal PET/CT imaging; format: in vivo; conditions: 2 h p.i.; for tumor SUV: PET/CT; for tumor SUV, blocked: unlabeled Y3-TATE co-injected to block
[2] = Biodistribution in tumor-bearing mice; format: in vivo; conditions: mouse, liver, intravenous, 1.85 MBq
[3] = tested on: sstr2-transfected HCT116 tumor-bearing female nu/nu mice; test: Biodistribution in tumor-bearing mice; format: in vivo; conditions: for blood clearance (in words): 1 to 4 h p.i.; for tumor uptake blocked by co-injected Y3-TATE: 4 h p.i., 20 μg Y3-TATE co-injected
[4] = tested on: sstr2-transfected HCT116 cells; test: Cell internalization assay; format: cell-based, Human; conditions: for maximum internalized tracer: after 2 h at 37 °C, 4 nM tracer
How it was run: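 sstr2-transfected HCT116 cells (Iscove's, 10% FBS, 1 mM Zeocin) in 12-well plates with 64Cu-labelled tracer at 4 nM final (labelled at >98% yield, used without purification). Surface-bound and internalized activity gamma-counted at 15, 30, 60, 120 and 240 min. Nonspecific binding from 1000-fold excess Y3-TATE. Values normalized to added activity and to BCA protein (%ID/mg).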

Molecule: C[C@@H](O)[C@H](NC(=O)[C@@H]1CSSC[C@H](NC(=O)[C@@H](Cc2ccccc2)NC(=O)CCCCCn2nnc3c2-c2ccccc2N(C(=O)CCNC(=O)CN2CCCN4CCN(CCCN(CP(=O)(O)O)CC4)CC2)Cc2ccccc2-3)C(=O)N[C@@H](Cc2ccc(O)cc2)C(=O)N[C@H](Cc2c[nH]c3ccccc23)C(=O)N[C@@H](CCCCN)C(=O)N[C@@H]([C@@H](C)O)C(=O)N1)C(=O)O (single isomer, unassigned) [^64Cu-AP-1, ^64Cu-CB-TE1A1P–DBCO–Y3-TATE, metal not drawn]
- tumor SUV [1]: 4.6 ± 0.8
- tumor SUV, blocked [1]: 0.47 ± 0.18
- tissue uptake at 24 h [2]: < 1 %ID/g
- blood clearance (in words) [3]: significantly slower than the blood clearance of ^64Cu-1A1P
- liver uptake (in words) ([3]; 1 h p.i.): significantly higher than that of ^64Cu-KP-1 and ^64Cu-1A1P
- tumor uptake blocked by co-injected Y3-TATE [3]: 63%
- maximum internalized tracer [4]: 45 ± 3 %ID/mg

Molecule: C[C@@H](O)[C@H](NC(=O)[C@@H]1CSSC[C@H](NC(=O)[C@@H](Cc2ccccc2)NC(=O)CCCCCn2nnc3c2-c2ccccc2N(C(=O)CCNC(=O)CN2CCCN4CCN(CCCN(CP(=O)(O)O)CC4)CC2)Cc2ccccc2-3)C(=O)N[C@@H](Cc2ccc(O)cc2)C(=O)N[C@H](Cc2c[nH]c3ccccc23)C(=O)N[C@@H](CCCCN)C(=O)N[C@@H]([C@@H](C)O)C(=O)N1)C(=O)O (single isomer, unassigned) [^64Cu-AP-2, ^64Cu-CB-TE1A1P–DBCO–Y3-TATE, metal not drawn]
- maximum internalized tracer [4]: 73 ± 7 %ID/mg

Molecule: C[C@@H](O)[C@H](NC(=O)[C@@H]1CSSC[C@H](NC(=O)[C@@H](Cc2ccccc2)NC(=O)CCCCCn2nnc3c2-c2ccccc2N(C(=O)CCNC(=O)CN2CCCN4CCN(CCCN(CP(=O)(O)O)CC4)CC2)Cc2ccccc2-3)C(=O)N[C@@H](Cc2ccc(O)cc2)C(=O)N[C@H](Cc2c[nH]c3ccccc23)C(=O)N[C@@H](CCCCN)C(=O)N[C@@H]([C@@H](C)O)C(=O)N1)C(=O)O (single isomer, unassigned) [^64Cu-AP-3, ^64Cu-CB-TE1A1P–DBCO–Y3-TATE, metal not drawn]
- internalization (in words) ([4]; 37 °C, up to 4 h): slower internalization which was not saturated after 4 h

Molecule: C[C@@H](O)[C@H](NC(=O)[C@@H]1CSSC[C@H](NC(=O)[C@@H](Cc2ccccc2)NC(=O)CCCCCn2nnc3c2-c2ccccc2N(C(=O)CCNC(=O)CCOCCOCCOCCOCCOCCC(=O)NCCCCC(C(=O)O)N2CCCN4CCN(CCCN(CP(=O)(O)O)CC4)CC2)Cc2ccccc2-3)C(=O)N[C@@H](Cc2ccc(O)cc2)C(=O)N[C@H](Cc2c[nH]c3ccccc23)C(=O)N[C@@H](CCCCN)C(=O)N[C@@H]([C@@H](C)O)C(=O)N1)C(=O)O (some centres unmarked) [^64Cu-KP-1, ^64Cu-CB-TE1K1P–PEG4–DBCO–Y3-TATE, metal not drawn]
- tumor SUV [1]: 3.2 ± 0.2
- tumor SUV, blocked [1]: 0.21 ± 0.06
- tissue uptake at 24 h [2]: < 1 %ID/g
- blood clearance (in words) [3]: significantly slower than the blood clearance of ^64Cu-1A1P
- liver uptake (in words) ([3]; 4 and 24 h p.i.): lower uptake in the liver than ^64Cu-AP-1 and ^64Cu-1A1P
- tumor uptake blocked by co-injected Y3-TATE [3]: 84%

Molecule: ^64Cu-CB-TE1A1P–Y3-TATE [^64Cu-1A1P]
- tumor SUV [1]: 2.8 ± 0.4
- tumor SUV, blocked [1]: 0.19 ± 0.02
- tumor-to-blood ratio (in words) ([3]; 1, 4 and 24 h p.i.): significantly higher than both ^64Cu-AP-1 and ^64Cu-KP-1 at all time points
- tumor uptake (in words) ([3]; 4 and 24 h p.i.): significantly higher tumor uptake than ^64Cu-KP-1 and ^64Cu-AP-1
- tumor uptake blocked by co-injected Y3-TATE [3]: 95%

Source: paper PMC4261236 (Journal of Medicinal Chemistry, 2014)
